Source: publication PMC9064899 (The FEBS journal, 2021)
Numbering of substitutions follows the chain as printed.

Assays:
[1] = target: T1, UBIAD1 D112N (Homo sapiens, UniProt Q9Y5Z9, D112N); test: Cell-based UBIAD1 functional assay
T1 sequence (Q9Y5Z9 1-338 D112N): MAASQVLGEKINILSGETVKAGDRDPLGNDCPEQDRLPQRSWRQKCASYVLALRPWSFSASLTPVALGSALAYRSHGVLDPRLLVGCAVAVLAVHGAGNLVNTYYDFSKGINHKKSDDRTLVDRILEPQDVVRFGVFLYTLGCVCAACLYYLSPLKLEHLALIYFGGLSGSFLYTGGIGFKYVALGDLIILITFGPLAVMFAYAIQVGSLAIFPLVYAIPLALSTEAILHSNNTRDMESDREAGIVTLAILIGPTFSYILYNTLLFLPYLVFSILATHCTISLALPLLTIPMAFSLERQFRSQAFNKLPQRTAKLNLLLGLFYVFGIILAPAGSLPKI
Method in brief: (§1)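 Wild-type or mutant human UBIAD1 in pCI-neo was transiently transfected into Ubiad1-knockout FIXgla-PC/HEK293 cells (DMEM/F12, 10% FBS). […] After 24 h, carboxylated FIXgla-PC in the medium was measured by ELISA. Activity was normalized to wild type (100%), and EC50 came from a curve fit. Mean ± SD, n=3 independent experiments.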

[2] = target: T2, UBIAD1 D112G (Homo sapiens, UniProt Q9Y5Z9, D112G); test: Cell-based UBIAD1 functional assay
T2 sequence (Q9Y5Z9 1-338 D112G): T1 sequence (Q9Y5Z9 1-338 D112N) with N112G
Method in brief: as §1

CC1=CC(=O)c2ccccc2C1=O [vitamin K3, menadione]
EC50 [1]: 6.4 ± 0.6 nM
Vitamin K-dependent carboxylation Activity ± SD ([1]; D112N, 1 μM vitamin K3): 109.6 ± 5.2%
EC50 [2]: 5.1 ± 0.8 nM
Vitamin K-dependent carboxylation Activity ± SD ([2]; D112G, 1 μM vitamin K3): 104.8 ± 3%
